Experimental data as given in PMC2677188 (ACS chemical biology, 2009).
Several values for one entry are separate records, joined by “and”; a condition that tells them apart may be missing. Equal entries are not always repeated. Where two headings read alike, the source gives them in different places.

Tests used:
[1] = molecular target: rTAAR1 (wild type rat TAAR1) (Rattus norvegicus, UniProt Q923Y9); assay: In vitro cAMP agonist activity assay; format: cell-based
[2] = molecular target: T1, mTAAR1 (wild type mouse TAAR1) (Mus musculus, UniProt Q923Y8); assay: In vitro cAMP agonist activity assay, wild type mTAAR1; format: cell-based
T1 sequence (Q923Y8 whole entry): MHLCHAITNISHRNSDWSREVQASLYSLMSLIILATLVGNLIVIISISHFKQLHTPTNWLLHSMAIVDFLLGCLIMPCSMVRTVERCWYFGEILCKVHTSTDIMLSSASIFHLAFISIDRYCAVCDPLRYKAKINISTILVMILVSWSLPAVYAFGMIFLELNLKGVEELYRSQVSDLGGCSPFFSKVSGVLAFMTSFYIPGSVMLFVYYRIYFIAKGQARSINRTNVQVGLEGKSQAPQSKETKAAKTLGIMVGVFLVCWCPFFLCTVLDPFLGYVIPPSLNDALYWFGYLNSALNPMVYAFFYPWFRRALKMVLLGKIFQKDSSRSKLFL

[3] = molecular target: rTAAR1(M6.55T) (Rattus norvegicus, UniProt Q923Y9, M268T); assay: cAMP agonist activity assay, rTAAR1; format: cell-based
rTAAR1(M6.55T), sequence (Q923Y9 whole entry M268T): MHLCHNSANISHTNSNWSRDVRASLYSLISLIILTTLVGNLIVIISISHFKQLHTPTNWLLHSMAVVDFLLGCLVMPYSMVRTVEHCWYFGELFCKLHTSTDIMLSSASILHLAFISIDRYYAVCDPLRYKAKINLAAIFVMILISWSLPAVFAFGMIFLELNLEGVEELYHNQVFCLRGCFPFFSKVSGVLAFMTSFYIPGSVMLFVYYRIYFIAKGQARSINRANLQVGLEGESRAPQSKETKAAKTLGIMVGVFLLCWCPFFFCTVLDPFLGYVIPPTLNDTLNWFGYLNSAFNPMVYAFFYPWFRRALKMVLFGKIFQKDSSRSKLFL

[4] = molecular target: rTAAR1(N7.39Y) (Rattus norvegicus, UniProt Q923Y9, N287Y); assay: cAMP agonist activity assay, rTAAR1; format: cell-based
rTAAR1(N7.39Y), sequence (Q923Y9 whole entry N287Y): as the sequence (Q923Y9 whole entry M268T) above, with T268M, N287Y counted along it

[5] = molecular target: rTAAR1(M6.55T/N7.39Y) (Rattus norvegicus, UniProt Q923Y9, M268T/N287Y); assay: cAMP agonist activity assay, rTAAR1; format: cell-based
rTAAR1(M6.55T/N7.39Y), sequence (Q923Y9 whole entry M268T/N287Y): as the sequence (Q923Y9 whole entry M268T) above, with N287Y counted along it

[6] = molecular target: mTAAR1(T6.55M) (Mus musculus, UniProt Q923Y8, T268M); assay: cAMP agonist activity assay, mTAAR1; format: cell-based
mTAAR1(T6.55M), sequence (Q923Y8 whole entry T268M): as the sequence (Q923Y8 whole entry) above, with T268M counted along it

[7] = molecular target: mTAAR1(Y7.39N) (Mus musculus, UniProt Q923Y8, Y287N); assay: cAMP agonist activity assay, mTAAR1; format: cell-based
mTAAR1(Y7.39N), sequence (Q923Y8 whole entry Y287N): as the sequence (Q923Y8 whole entry) above, with Y287N counted along it

[8] = molecular target: mTAAR1(T6.55M/Y7.39N) (Mus musculus, UniProt Q923Y8, T268M/Y287N); assay: cAMP agonist activity assay, mTAAR1; format: cell-based
mTAAR1(T6.55M/Y7.39N), sequence (Q923Y8 whole entry T268M/Y287N): as the sequence (Q923Y8 whole entry) above, with T268M, Y287N counted along it

[9] = molecular target: rTAAR1(A5.42L) (Rattus norvegicus, UniProt Q923Y9, A193L); assay: cAMP agonist activity assay, rTAAR1; format: cell-based; conditions: for decrease in potency versus wild type: rTAAR1(A5.42L)
rTAAR1(A5.42L), sequence (Q923Y9 whole entry A193L): as the sequence (Q923Y9 whole entry M268T) above, with A193L, T268M counted along it
In short: (§1)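 Site-directed TAAR1 mutants were stably expressed in HEK293 cells (transfected, selected with G418). cAMP was measured with a HitHunter cAMP XS kit over concentration-response curves. Responses were expressed relative to the reference agonist at 10 μM (set as 100%). EC50 and Emax were obtained by curve fitting, averaged over N independent triplicate experiments, with SEM.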

[10] = molecular target: rTAAR1(A5.42I) (Rattus norvegicus, UniProt Q923Y9, A193I); assay: cAMP agonist activity assay, rTAAR1; format: cell-based; conditions: for decrease in potency versus wild type: rTAAR1(A5.42I)
rTAAR1(A5.42I), sequence (Q923Y9 whole entry A193I): as the sequence (Q923Y9 whole entry M268T) above, with A193I, T268M counted along it
In short: as §1

[11] = molecular target: rTAAR1(A5.42T) (Rattus norvegicus, UniProt Q923Y9, A193T); assay: cAMP agonist activity assay, rTAAR1; format: cell-based
rTAAR1(A5.42T), sequence (Q923Y9 whole entry A193T): as the sequence (Q923Y9 whole entry M268T) above, with A193T, T268M counted along it
In short: as §1

[12] = molecular target: mTAAR1(Y4.56F) (Mus musculus, UniProt Q923Y8, Y153F); assay: cAMP agonist activity assay, mTAAR1; format: cell-based; conditions: for increase in potency versus wild type: mTAAR1(Y4.56F)
mTAAR1(Y4.56F), sequence (Q923Y8 whole entry Y153F): as the sequence (Q923Y8 whole entry) above, with Y153F counted along it
In short: as §1

[13] = molecular target: T1, mTAAR1 (wild type mouse TAAR1); conditions: wild type receptors; cited from earlier work
[14] = molecular target: rTAAR1(F4.56Y) (Rattus norvegicus, UniProt Q923Y9, F153Y); assay: cAMP agonist activity assay, rTAAR1; format: cell-based
rTAAR1(F4.56Y), sequence (Q923Y9 whole entry F153Y): as the sequence (Q923Y9 whole entry M268T) above, with F153Y, T268M counted along it
In short: as §1

rTAAR1 (wild type rat TAAR1), sequence (Q923Y9 whole entry): as the sequence (Q923Y9 whole entry M268T) above, with T268M counted along it

NCCc1ccc(Oc2ccc(O)cc2)c(I)c1 [Compound 1, 3-Iodothyronamine]
EC50 ([1]; read-out: EC50 ± SEM, wild type rTAAR1, HEK293 cells, cAMP): 33 ± 3 nM | Emax ± SEM ([1]; wild type rTAAR1, Emax = 100 % is the activity of 1 at 10 mM (so in the source)): 100± 0% | rTAAR1 selectivity: fold more potent for rTAAR1 compared to mTAAR1 ([1]; wild type receptors): ~ 10 fold and 7–10 fold | EC50 ([2]; read-out: EC50 ± SEM, wild type mTAAR1, HEK293 cells, cAMP): 314 ± 43 nM | improvement of potency at mTAAR1 on eliminating the β-phenyl ring of 2, 5 and 7 ([2]; wild type mTAAR1): 24- to 32 fold | Emax ± SEM ([2]; wild type mTAAR1, Emax = 100 % is the activity of 1 at 10 mM (so in the source)): 100 ± 0% | EC50 ([3]; read-out: EC50 ± SEM): 129 ± 43 nM | Emax ± SEM ([3]; relative to 1): 100 ±0% | EC50 ([4]; read-out: EC50 ± SEM): 135 nM | Emax ± SEM ([4]; relative to 1): 100% | EC50 ([5]; read-out: EC50 ± SEM): 90 nM | Emax ± SEM ([5]; relative to 1): 100% | EC50 ([6]; read-out: EC50 ± SEM): 1420 ± 592 nM | Emax ± SEM ([6]; relative to 1): 100 ± 0% | EC50 ([7]; read-out: EC50 ± SEM): 251 ± 43 nM | Emax ± SEM ([7]; relative to 1): 100 ± 0% | EC50 ([8]; read-out: EC50 ± SEM): 208 ± 60 nM | Emax ± SEM ([8]; relative to 1): 100 ± 0% | decrease in potency versus wild type [9]: 2 fold | Emax ± SEM ([9]; rTAAR1 A5.42L (Table 3a), relative to 1): 100 ± 0% | EC50 ([9]; read-out: EC50 ± SEM, rTAAR1 A5.42L (Table 3a)): 58 ± 16 nM | decrease in potency versus wild type [10]: 3 fold | Emax ± SEM ([10]; rTAAR1 A5.42I (Table 3a), relative to 1): 100 ± 0% | EC50 ([10]; read-out: EC50 ± SEM, rTAAR1 A5.42I (Table 3a)): 108 ± 14 nM | fold less potent versus wild type ([11]; rTAAR1(A5.42T)): 3 fold | Emax ± SEM ([11]; rTAAR1 A5.42T, relative to 1): 100 ± 0% | EC50 ([11]; read-out: EC50 ± SEM, rTAAR1 A5.42T): 88 ± 13 nM | increase in potency versus wild type [12]: 5 fold | fold less potent for mTAAR1 compared to rTAAR1 [13]: 7 to 10 fold

NCCc1ccc(O)cc1 [Tyramine, tyramine]
EC50 [1]: 65 ± 1 nM | Emax ([1]; read-out: Emax ± SEM): 119 ± 7% | EC50 [2]: 271 ± 52 nM | Emax ([2]; read-out: Emax ± SEM): 110 ± 2% | EC50 [9]: ~2000 nM | decrease in potency versus wild type [9]: 31 fold | Emax ([9]; read-out: Emax ± SEM): 102 ± 18% | EC50 [10]: > 10000 nM | decrease in potency versus wild type [10]: 154 fold | Emax ([10]; read-out: Emax ± SEM): 49 ± 7% | EC50 [11]: > 10000 nM | fold less potent versus wild type ([11]; rTAAR1(A5.42T)): 154 fold | less efficacious than wild type ([11]; rTAAR1(A5.42T)): 50% | Emax ([11]; read-out: Emax ± SEM): 69 ± 5% | EC50 [14]: 54 ± 11 nM | Emax ([14]; read-out: Emax ± SEM): 108 ± 6% | EC50 [12]: 40 ± 13 nM | increase in potency versus wild type [12]: 7 fold | Emax ([12]; read-out: Emax ± SEM): 118 ± 8% | fold less potent for mTAAR1 compared to rTAAR1 [13]: 7 to 10 fold
